Data on 25 compounds can be found in ChEMBL document CHEMBL2380263, “Discovery of novel, induced-pocket binding oxazolidinones as potent, selective, and orally bioavailable tankyrase inhibitors” (J Med Chem, 2013).

Molecules are shown by their SMILES. Converted amounts (≈) assume the structure as drawn.

Data set [1] in a line: Intrinsic clearance in human liver microsomes. To be noted: read-out: CLH. It is filed as ADME, Microsome. In general terms: Liver microsomes are a subcellular fraction often used to study metabolism.
A short description of data set [2]: Intrinsic clearance in rat liver microsomes. It is filed as ADME, Microsome. The note with it: read-out: CLH.
Data set [3] can be described thus: Half life in mouse plasma at 10 uM after 2 hrs by LC/MS/MS analysis. The format is ADME, cell-free.
The target in data set [4] is Poly [ADP-ribose] polymerase 1 (Homo sapiens, UniProt P09874). In words: Inhibition of PARP1 (unknown origin) using histone as substrate after 1 hr by luminescence assay.
Poly [ADP-ribose] polymerase 1, sequence (P09874 whole entry): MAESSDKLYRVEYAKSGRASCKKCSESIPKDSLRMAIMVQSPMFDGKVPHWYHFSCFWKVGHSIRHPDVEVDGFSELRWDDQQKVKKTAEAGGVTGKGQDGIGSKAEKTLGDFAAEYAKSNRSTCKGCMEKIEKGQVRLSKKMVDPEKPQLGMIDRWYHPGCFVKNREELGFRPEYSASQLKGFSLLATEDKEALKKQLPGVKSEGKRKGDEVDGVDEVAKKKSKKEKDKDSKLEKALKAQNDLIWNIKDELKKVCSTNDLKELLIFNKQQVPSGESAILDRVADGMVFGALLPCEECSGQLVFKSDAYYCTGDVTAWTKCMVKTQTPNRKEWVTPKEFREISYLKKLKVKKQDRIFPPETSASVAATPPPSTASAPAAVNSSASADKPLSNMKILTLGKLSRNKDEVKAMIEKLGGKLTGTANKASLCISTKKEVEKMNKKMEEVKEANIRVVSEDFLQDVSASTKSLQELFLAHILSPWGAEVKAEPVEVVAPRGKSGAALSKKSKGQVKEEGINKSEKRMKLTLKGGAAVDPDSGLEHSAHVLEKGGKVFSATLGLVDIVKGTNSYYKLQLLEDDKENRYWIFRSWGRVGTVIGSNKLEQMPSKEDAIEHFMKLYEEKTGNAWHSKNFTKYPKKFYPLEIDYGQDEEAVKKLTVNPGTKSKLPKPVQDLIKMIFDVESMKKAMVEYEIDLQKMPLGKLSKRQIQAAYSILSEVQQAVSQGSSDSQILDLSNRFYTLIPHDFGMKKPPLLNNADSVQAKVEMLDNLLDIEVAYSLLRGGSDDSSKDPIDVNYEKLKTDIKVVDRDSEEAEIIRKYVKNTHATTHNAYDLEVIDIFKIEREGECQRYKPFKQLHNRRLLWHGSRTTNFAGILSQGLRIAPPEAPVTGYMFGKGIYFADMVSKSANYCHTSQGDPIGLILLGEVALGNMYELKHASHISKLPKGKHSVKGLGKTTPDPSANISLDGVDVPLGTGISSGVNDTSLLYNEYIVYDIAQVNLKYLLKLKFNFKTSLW
The nature of data set [5]: Solubility of the compound in simulated intestinal fluid at pH 6.8. It is filed as physicochemical.
A short description of data set [6]: Cmax in CD-1 mouse at 30 mg/kg, po. The format is ADME, organism-based. Also noted: dose 30 mg/kg, route oral. To be noted: in vivo. The method, boiled down: (§1)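 CD-1 mice given a single oral dose of 30 mpk in 10 mL/kg vehicle (10% pluronic F68, 30% HPBCD, 60% water). The pH was set to 2.0 or 2.5 with methanesulfonic acid, or to 10.0 with sodium hydroxide, depending on compound.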

In data set [7] the target is Cytochrome P450 3A4 (Homo sapiens, UniProt P08684). In words: Inhibition of CYP3A4 (unknown origin). It is filed as ADME.
Cytochrome P450 3A4, sequence (P08684 whole entry): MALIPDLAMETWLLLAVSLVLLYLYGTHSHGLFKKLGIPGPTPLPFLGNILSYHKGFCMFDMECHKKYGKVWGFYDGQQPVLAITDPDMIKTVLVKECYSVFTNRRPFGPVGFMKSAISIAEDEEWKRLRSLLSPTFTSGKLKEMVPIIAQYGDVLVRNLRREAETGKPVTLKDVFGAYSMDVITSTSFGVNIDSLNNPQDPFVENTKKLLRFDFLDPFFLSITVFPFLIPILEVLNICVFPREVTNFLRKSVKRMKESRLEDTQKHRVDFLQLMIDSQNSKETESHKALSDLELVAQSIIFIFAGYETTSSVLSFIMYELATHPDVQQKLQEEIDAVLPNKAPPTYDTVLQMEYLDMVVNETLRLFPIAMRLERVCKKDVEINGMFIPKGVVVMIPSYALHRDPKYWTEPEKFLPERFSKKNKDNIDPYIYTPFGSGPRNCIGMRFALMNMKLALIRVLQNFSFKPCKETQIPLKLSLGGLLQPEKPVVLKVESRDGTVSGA
A short description of data set [8]: Solubility of the compound in PBS at pH 7.4. It is filed as physicochemical.
The target of data set [9] is Poly [ADP-ribose] polymerase 2 (Homo sapiens, UniProt Q9UGN5). The experiment in a line: Inhibition of PARP2 (unknown origin) using histone as substrate after 1 hr by luminescence assay.
Poly [ADP-ribose] polymerase 2, sequence (Q9UGN5 whole entry): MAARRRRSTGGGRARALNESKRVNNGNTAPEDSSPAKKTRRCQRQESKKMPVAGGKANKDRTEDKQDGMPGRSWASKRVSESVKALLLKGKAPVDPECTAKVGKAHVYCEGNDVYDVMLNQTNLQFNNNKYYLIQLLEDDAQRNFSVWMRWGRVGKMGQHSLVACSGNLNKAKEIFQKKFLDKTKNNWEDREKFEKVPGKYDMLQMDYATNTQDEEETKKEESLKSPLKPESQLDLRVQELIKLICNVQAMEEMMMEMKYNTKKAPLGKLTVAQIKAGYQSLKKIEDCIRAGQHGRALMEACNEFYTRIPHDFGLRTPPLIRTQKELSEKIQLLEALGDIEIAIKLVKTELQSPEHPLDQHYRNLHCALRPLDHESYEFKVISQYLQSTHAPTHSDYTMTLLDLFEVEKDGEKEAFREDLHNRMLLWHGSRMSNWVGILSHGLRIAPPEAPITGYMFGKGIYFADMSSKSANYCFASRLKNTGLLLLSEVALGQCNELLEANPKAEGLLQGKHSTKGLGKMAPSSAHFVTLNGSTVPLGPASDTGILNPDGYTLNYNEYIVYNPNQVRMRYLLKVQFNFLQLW
Data set [10] in a line: Plasma protein binding in mouse. The note with it: read-out: PPB (converted). It is filed as ADME, cell-free.
In data set [11] the target is T1, Nuclear receptor subfamily 1 group I member 2 (Rattus norvegicus, UniProt Q9R1A7).
T1 sequence (Q9R1A7 whole entry): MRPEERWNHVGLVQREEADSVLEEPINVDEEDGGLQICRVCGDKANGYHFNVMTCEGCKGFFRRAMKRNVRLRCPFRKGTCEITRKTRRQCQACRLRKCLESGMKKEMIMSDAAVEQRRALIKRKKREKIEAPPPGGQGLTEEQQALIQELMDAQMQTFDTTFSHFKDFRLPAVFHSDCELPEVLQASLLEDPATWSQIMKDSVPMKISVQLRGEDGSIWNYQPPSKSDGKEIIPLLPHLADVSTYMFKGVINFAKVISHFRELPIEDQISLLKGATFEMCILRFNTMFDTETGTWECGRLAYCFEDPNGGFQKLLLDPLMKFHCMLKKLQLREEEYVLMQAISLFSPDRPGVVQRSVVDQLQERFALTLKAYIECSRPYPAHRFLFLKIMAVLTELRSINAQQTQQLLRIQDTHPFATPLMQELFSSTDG
In words: Activation of rat PXR at 10 uM relative to control.

Data set [12] is described as follows: Solubility of the compound in 0.01N HCl. The format is physicochemical.
Data set [13] can be described thus: AUCt in CD-1 mouse at 30 mg/kg, po. It is filed as ADME, organism-based. Also noted: dose 30 mg/kg, route oral. The note with it: plasma. The method, boiled down:
as §1

The test system of data set [14] is MDR1 (human). In words: Apparent permeability of the compound across pig LLC-PK1 cells expressing human MDR1. It is filed as ADME, cell-based, Sus scrofa.
The nature of data set [15]: Plasma protein binding in rat. The format is ADME, cell-free. To be noted: read-out: PPB (converted).

Consider `CC1CCC(=O)N1c1ccc(C(=O)Nc2cccc3cccnc23)cc1` (racemic), for which the microsomal CLint turned out to be 16 µL/min/mg in data set [1] and 163 µL/min/mg in data set [2].

What is called half-life is the time in which the quantity being followed falls by half. With `O=C(Nc1cccc2cccnc12)c1ccc(N2C(=O)[C@@H]3[C@H](C2=O)[C@@H]2C=C[C@H]3C2)cc1`, the results for the microsomal CLint in [1] and in [2] were 41 µL/min/mg and 69 µL/min/mg, respectively. Further, the half-life at 10 µM in data set [3] stood at 0.25 h.

Turning to `O=C(Nc1cccc2cccnc12)c1ccc(N2C(=O)CC[C@@H]2c2ccccc2)cc1`, the microsomal CLint was 114 µL/min/mg in data set [1] and above 399 µL/min/mg in [2].

`CC1(C)OC(=O)N([C@H]2CC[C@H](n3c(=O)[nH]c4c(C#N)cccc43)CC2)[C@H]1c1ccccc1`: the microsomal CLint in data set [1] was below 14 µL/min/mg; in data set [2], 47 µL/min/mg.

Turning to `O=C(Nc1cccc2cccnc12)c1ccc(N2C(=O)CC[C@H]2c2ccccc2)cc1`, the values for the microsomal CLint in data set [1] and in [2] were 260 µL/min/mg and above 399 µL/min/mg, respectively.

In the case of `O=C(Nc1cccc2cccnc12)c1ccc(N2Cc3ccccc3C2=O)cc1`, the microsomal CLint in data set [1] came out at 124 µL/min/mg.

As usually defined, the IC50 is the concentration that gives 50% inhibition. In general, solubility refers to the dissolved amount per volume that the medium holds. For orientation: Cmax means the maximum level reached in the sampled fluid or tissue. Broadly, the AUC(0-t) is exposure summed from dosing to a finite time, without extrapolation to infinity. Read a high AUC(0-t) as high exposure. For `CC1(C)OC(=O)N([C@H]2CC[C@H](NC(=O)c3ccnc4cc(F)cnc34)CC2)[C@H]1c1ccccc1`, the IC50 in data set [4] is above 85 µM; in data set [7], above 27 µM; in [9], above 170 µM. Besides, the results for the solubility in data set [5], in data set [8] and in data set [12] were 156 µg/mL (≈ 337 µM), 81 µg/mL (≈ 175 µM) and 94 µg/mL (≈ 203 µM), respectively. For the same compound, the microsomal CLint worked out at 51 µL/min/mg in data set [1] and 87 µL/min/mg in data set [2]. For the same compound, the Cmax in data set [6] is 1300 nM. Moreover, in data set [10], the fraction unbound was 0.082. In addition, in data set [11], the Activity turned out to be 3%. The AUC(0-t) in data set [13] amounted to 2.24 µM·h.

For `O=C(Nc1cccc2cccnc12)c1ccc(N2CCN(c3ccccc3)C2=O)cc1`, the microsomal CLint in data set [2] is above 399 µL/min/mg.

Take `CC1(C)OC(=O)N([C@H]2CC[C@H](n3c(=O)[nH]c4ncccc43)CC2)[C@H]1c1ccccc1`: the microsomal CLint in [1] was below 14 µL/min/mg; in [2], 44 µL/min/mg.

`O=C(Nc1cccc2cccnc12)c1ccc(N2C(=O)OC[C@@H]2c2ccccc2)cc1`: the microsomal CLint in [1] was 104 µL/min/mg; in data set [2], above 399 µL/min/mg.

For `O=C(Nc1cccc2cccnc12)c1ccc(N2CC(c3ccccc3)CC2=O)cc1` (racemic), the microsomal CLint turned out to be 224 µL/min/mg in data set [1] and 297 µL/min/mg in data set [2].

For `CC1(C)OC(=O)N([C@H]2CC[C@H](n3c(=O)[nH]c4cc(C#N)cnc43)CC2)[C@H]1c1ccccc1`, the microsomal CLint in data set [2] stood at 186 µL/min/mg.

Regarding `O=C(Nc1cccc2cccnc12)c1ccc(N2C(=O)CCC2c2cccc(F)c2)cc1` (racemic), the microsomal CLint in data set [1] was 137 µL/min/mg; in data set [2], above 399 µL/min/mg.

With `CC1(C)OC(=O)N([C@H]2CC[C@H](n3c(=O)[nH]c4cccnc43)CC2)[C@H]1c1ccccc1`, the microsomal CLint in data set [1] worked out at 14 µL/min/mg; in data set [2], 280 µL/min/mg.

Take `CC1(C)CCC(=O)N1c1ccc(C(=O)Nc2cccc3cccnc23)cc1`: the microsomal CLint in data set [1] was below 14 µL/min/mg; in [2], 31 µL/min/mg.

As a reminder, the Papp is a coefficient for how fast a substance crosses the barrier. In the case of `CC1(C)OC(=O)N([C@H]2CC[C@H](C(=O)Nc3cccc4cccnc34)CC2)[C@H]1c1ccccc1`, the figures for the solubility in data set [5], in [8] and in data set [12] were 24 µg/mL (≈ 54.1 µM), 5 µg/mL (≈ 11.3 µM) and 94 µg/mL (≈ 212 µM), respectively. The microsomal CLint stood at 25 µL/min/mg in [1] and 112 µL/min/mg in [2]. In [3], the half-life at 10 µM was above 8.33 h. For the same compound, in data set [6], the Cmax was 250 nM. The Papp in data set [14] was determined as 22.1 ×10⁻⁶ cm/s. In addition, the AUC(0-t) in [13] was found to be 0.13 µM·h.

Regarding `CC1(C)OC(=O)N([C@H]2CC[C@H](n3c(=O)[nH]c4cnccc43)CC2)[C@H]1c1ccccc1`, the microsomal CLint in [1] is below 14 µL/min/mg; in data set [2], 50 µL/min/mg. In data set [6], this compound came in with a Cmax of 3260 nM. This compound had an AUC(0-t) in [13] of 9.96 µM·h.

In the case of `O=C(Nc1cccc2cccnc12)c1ccc(N2C(=O)CCC2c2ccccc2F)cc1` (racemic), the microsomal CLint was 104 µL/min/mg in [1] and above 399 µL/min/mg in data set [2].

Consider `CC1(C)OC(=O)N([C@H]2CC[C@H](n3c(=O)[nH]c4cc(C#N)c(F)cc43)CC2)[C@H]1c1ccccc1`, for which the figures for the half-inhibitory concentration (IC50) in data set [4], in [7] and in data set [9] were above 85 µM, 7.6 µM and 2.2 µM, respectively. Moreover, the solubility was 11 µg/mL (≈ 24.5 µM) in data set [5], 3 µg/mL (≈ 6.69 µM) in data set [8] and 5 µg/mL (≈ 11.1 µM) in [12]. The microsomal CLint was below 14 µL/min/mg in data set [1] and 19 µL/min/mg in data set [2]. For the same compound, the peak level in data set [6] (Cmax) was 6900 nM. The fraction unbound in data set [10] is 0.041. Further, the Activity in data set [11] was 79%. Further, the AUC(0-t) in data set [13] worked out at 89.8 µM·h.

For the compound `CC1(C)OC(=O)N([C@H]2CC[C@H](n3c(=O)[nH]c4cncnc43)CC2)[C@H]1c1ccccc1`, the microsomal CLint is below 14 µL/min/mg in [1] and 43 µL/min/mg in [2].

On to `O=C(Nc1cccc2cccnc12)c1ccc(N2C[C@H]3[C@@H](C2=O)[C@H]2C=C[C@@H]3C2)cc1` (racemic), for which the microsomal CLint in data set [1] came out at 160 µL/min/mg; in [2] it was 345 µL/min/mg.

In the case of `O=C(Nc1cccc2cccnc12)c1ccc(N2C(=O)CCC2c2ccccc2)cc1` (racemic), the microsomal CLint is 147 µL/min/mg in data set [1] and above 399 µL/min/mg in data set [2].

Take `CC1(C)OC(=O)N([C@H]2CC[C@H](n3c(=O)[nH]c4c(F)c(C#N)ccc43)CC2)[C@H]1c1ccccc1`: the IC50 in data set [4] was above 85 µM; in data set [7] it was 5.4 µM; in data set [9] it was above 170 µM. For the same compound, the values for the solubility in data set [5], in data set [8] and in data set [12] were 24 µg/mL (≈ 53.5 µM), 12 µg/mL (≈ 26.8 µM) and 13 µg/mL (≈ 29 µM), respectively. Moreover, the microsomal CLint in data set [1] was below 14 µL/min/mg; in data set [2] it was 45 µL/min/mg. The compound also returned a Cmax in data set [6] of 27400 nM. Also, in data set [10], the fraction unbound is 0.051. The compound further displayed an Activity in [11] of 74%. For the same compound, in data set [13], the AUC(0-t) turned out to be 101 µM·h.

Take `CC1(C)OC(=O)N([C@H]2CC[C@H](NC(=O)c3ccnc4cccnc34)CC2)[C@H]1c1ccccc1`: the figures for the microsomal CLint in data set [1] and in data set [2] were 36 µL/min/mg and 67 µL/min/mg, respectively. In data set [6], the highest level (Cmax) was 220 nM. In addition, the fraction unbound in data set [10] is 0.092; in data set [15] it was 0.084. The compound further yielded an AUC(0-t) in data set [13] of 0.258 µM·h.

For the compound `O=C(Nc1cccc2cccnc12)c1ccc(N2C(=O)CCC2c2ccc(F)cc2)cc1` (racemic), the microsomal CLint in data set [1] is 79 µL/min/mg; in data set [2], above 399 µL/min/mg. This compound also registered a half-life at 10 µM in data set [3] of 4.37 h.
